These results are taken from ChEMBL document CHEMBL4152204, “Discovery of N-hydroxy-3-alkoxybenzamides as direct acid sphingomyelinase inhibitors using a ligand-based pharmacophore model” (Eur J Med Chem, 2018).

Active and inactive are the calls of the source. The rule behind the calls is not given here.

As usually defined, the inhibition is the relative decrease from the control value, in per cent. What is called IC50 is the concentration that gives 50% inhibition.

In assay [1] the target is T1, Sphingomyelin phosphodiesterase (Mus musculus) (UniProt Q04519).
T1 sequence (whole entry): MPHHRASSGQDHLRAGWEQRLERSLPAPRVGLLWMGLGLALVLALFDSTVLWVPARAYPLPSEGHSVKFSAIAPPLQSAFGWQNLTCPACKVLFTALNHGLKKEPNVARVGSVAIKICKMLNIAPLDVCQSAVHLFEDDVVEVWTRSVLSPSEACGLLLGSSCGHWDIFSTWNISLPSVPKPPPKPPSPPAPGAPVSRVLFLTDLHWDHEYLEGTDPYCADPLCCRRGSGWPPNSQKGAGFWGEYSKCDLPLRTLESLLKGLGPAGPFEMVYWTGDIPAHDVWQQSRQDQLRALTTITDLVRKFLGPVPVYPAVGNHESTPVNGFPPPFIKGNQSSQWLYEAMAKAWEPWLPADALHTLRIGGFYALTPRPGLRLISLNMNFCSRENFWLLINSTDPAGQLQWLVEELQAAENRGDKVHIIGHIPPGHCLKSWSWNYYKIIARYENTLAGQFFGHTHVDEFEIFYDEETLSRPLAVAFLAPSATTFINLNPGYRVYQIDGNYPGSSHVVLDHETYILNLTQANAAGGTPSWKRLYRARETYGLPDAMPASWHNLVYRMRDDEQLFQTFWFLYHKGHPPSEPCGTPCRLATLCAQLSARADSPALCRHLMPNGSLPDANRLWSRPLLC
Nature of the assay: Inhibition of acid sphingomyelinase in mouse NIH/3T3 cells assessed as ceramide levels at 20 uM after 20 hrs by LC-MS/MS analysis relative to control. The assay is classed as cell-based. The procedure, abridged: (§1)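 NIH3T3 cells in DMEM with 10% FBS, 37 °C, 5% CO₂; at 90% confluence given fresh medium plus inhibitor (5, 10, 20 µM) for 20 h; total ceramides and sphingomyelin quantified by LC-MS-MS versus untreated control; mean ± SD of three independent experiments, Student's t-test.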

Assay [2] concerns NIH3T3. Nature of the assay: Cytoprotective activity against UV-induced apoptosis in mouse NIH/3T3 cells assessed as late apoptotic cells at 60 uM preincubated for 20 hrs followed by UV irradiation for 5 mins and measured after 24 hrs by flow cytometric analysis (reference value: 6.4%). Format: functional. (A flow cytometer gives signals particle by particle.)
Assay [3] deals with T1, Sphingomyelin phosphodiesterase (Mus musculus). The assay is described as follows: Inhibition of acid sphingomyelinase in mouse NIH/3T3 cells assessed as increase in […] level at 5 uM after 20 hrs by LC-MS/MS analysis relative to control. Format: cell-based. Details: scale not given: the % may be the effect or the level left. The procedure, abridged: as §1

Assay [4] relates to NIH3T3. Nature of the assay: Cytoprotective activity against UV-induced apoptosis in mouse NIH/3T3 cells assessed as viable cells at 40 uM preincubated for 20 hrs followed by UV irradiation for 5 mins and measured after 24 hrs by flow cytometric analysis (reference value: 12.6%). The assay is classed as functional. Particulars: NIH3T3, light or radiation study, read-out: Activity.

The target of assay [5] is T1, Sphingomyelin phosphodiesterase (Mus musculus). The assay is described as follows: Inhibition of UV-induced ceramide production in mouse NIH/3T3 cells by LC-MS/MS analysis. The assay is classed as cell-based. The procedure, abridged:
(§2)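 Ceramide in the UV-apoptosis setup: NIH3T3 cells pretreated with inhibitor 20 h, UV 315 nm 0.29 mW/cm² 5 min, further 24 h with inhibitor; ceramide quantified (pmol/mg) by LC-MS-MS; amitriptyline as positive control; mean ± SD of three independent experiments.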

For assay [6], the system named is NIH3T3. The assay is described as follows: Cytoprotective activity against UV-induced apoptosis in mouse NIH/3T3 cells assessed as viable cells at 60 uM preincubated for 20 hrs followed by UV irradiation for 5 mins and measured after 24 hrs by flow cytometric analysis (reference value: 12.6%). The assay is classed as functional. Particulars: NIH3T3, light or radiation study, read-out: Activity.

Assay [7] deals with NIH3T3. The assay is described as follows: Cytoprotective activity against UV-induced apoptosis in mouse NIH/3T3 cells assessed as necrotic cells at 60 uM preincubated for 20 hrs followed by UV irradiation for 5 mins and measured after 24 hrs by flow cytometric analysis (reference value: 1.5%). The assay is classed as functional.
Assay [8] relates to NIH3T3. Nature of the assay: Inhibition of LPS-induced IL-6 production in mouse NIH/3T3 cells preincubated for 20 hrs followed by LPS-stimulation and measured after 6 hrs by ELISA. The assay is classed as functional, cell-based. The essentials: (§3)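 NIH3T3 cells (DMEM, 10% FBS) seeded at 2*10⁵ per well overnight, inhibitor 20 h, then LPS to 50 ng/mL for a further 6 h; IL-6 or IL-8 measured by ELISA; compared with LPS-only and control groups.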
For orientation: In an ELISA, binding on a coated surface is turned into a signal by an enzyme label.

Assay [9] concerns NIH3T3. Nature of the assay: Inhibition of LPS-induced IL-8 production in mouse NIH/3T3 cells at 2.5 uM preincubated for 20 hrs followed by LPS-stimulation and measured after 6 hrs by ELISA. The assay is classed as functional, cell-based. The procedure, abridged: as §3
Assay [10] deals with T1, Sphingomyelin phosphodiesterase (Mus musculus). The assay is described as follows: Inhibition of acid sphingomyelinase in mouse NIH/3T3 cells assessed as ceramide levels at 5 uM after 20 hrs by LC-MS/MS analysis relative to control. The assay is classed as cell-based. The essentials:
as §1

Assay [11] has the same target. The assay is described as follows: Inhibition of acid sphingomyelinase in mouse NIH/3T3 cells assessed as increase in […] level at 10 uM after 20 hrs by LC-MS/MS analysis relative to control. Format: cell-based. The arrangement: scale not given: the % may be the effect or the level left. The procedure, abridged: as §1
Assay [12] has the same target. The assay is described as follows: Inhibition of UV-induced ceramide production in mouse NIH/3T3 cells assessed as ceramide level at 50 uM by LC-MS/MS analysis (reference value: 107.686 pmol/mg). The assay is classed as cell-based. The procedure, abridged:
as §2

Assay [13] deals with T2, Sphingomyelin phosphodiesterase (Homo sapiens) (UniProt P17405).
T2 sequence (whole entry): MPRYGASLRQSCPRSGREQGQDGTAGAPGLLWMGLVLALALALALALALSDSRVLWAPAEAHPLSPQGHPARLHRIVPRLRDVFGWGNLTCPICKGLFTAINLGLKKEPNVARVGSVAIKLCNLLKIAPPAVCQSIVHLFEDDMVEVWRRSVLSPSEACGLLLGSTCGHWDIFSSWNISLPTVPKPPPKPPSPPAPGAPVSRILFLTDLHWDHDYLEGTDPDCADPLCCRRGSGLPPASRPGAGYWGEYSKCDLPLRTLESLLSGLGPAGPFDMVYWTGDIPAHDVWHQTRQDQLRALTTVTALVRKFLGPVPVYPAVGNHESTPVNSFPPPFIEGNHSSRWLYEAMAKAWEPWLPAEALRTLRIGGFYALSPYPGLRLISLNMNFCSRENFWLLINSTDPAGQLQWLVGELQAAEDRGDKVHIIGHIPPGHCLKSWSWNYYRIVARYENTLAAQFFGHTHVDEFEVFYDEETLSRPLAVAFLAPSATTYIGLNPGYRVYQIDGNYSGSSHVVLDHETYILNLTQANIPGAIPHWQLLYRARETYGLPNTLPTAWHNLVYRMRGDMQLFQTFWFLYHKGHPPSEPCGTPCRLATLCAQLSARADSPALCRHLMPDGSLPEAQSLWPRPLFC
The assay is described as follows: Competitive inhibition of acid sphingomyelinase in human HuH7 cell lysate using varying levels of NBD-sphingomyelin as substrate at 0.5 to 5 uM after 30 mins by Lineweaver-Burk analysis. Particulars: in the assay text read “after 10 mins” for “after 30 mins”. The essentials:
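Kinetics using the lysate ASM protocol, NBD-SM at 1.35, 1.89, 2.70, 4.54 and 13.5 µM per inhibitor level (0.5, 1.0, 5 µM); reaction stopped after 10 min; NBD-ceramide quantified by HPLC against a standard curve; Lineweaver-Burk plots by linear regression; triplicate.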

Assay [14] has as its system NIH3T3. Nature of the assay: Cytotoxicity against mouse NIH/3T3 cells after 24 hrs by MTT assay. The assay is classed as cell-based. The conditions noted are these: NIH3T3, 24 h.
Assay [15] deals with NIH3T3. Nature of the assay: Cytoprotective activity against UV-induced apoptosis in mouse NIH/3T3 cells assessed as early apoptotic cells at 40 uM preincubated for 20 hrs followed by UV irradiation for 5 mins and measured after 24 hrs by flow cytometric analysis (reference value: 79.5%). The assay is classed as functional.

Turning to `CCCCCCCCCCOc1cc(C(=O)NO)ccc1OC`, the inhibition in assay [1] was 42.6%; in assay [5], “Dose-dependent effect”; with NIH3T3 [8], “Dose-dependent effect”; in assay [10] it was 26.1%. Further, the Activity was 7.5% in the assay with NIH3T3 [2]; 31.9% in assay [3]; 0.6% with NIH3T3 [7]; 36.4% in [11]; 106 pmol/mg in [12]; 41.1% in the assay on NIH3T3 [15]. The viability at 40 µM in the assay on NIH3T3 [4] is 50.9%. Also, the viability at 60 µM in the assay with NIH3T3 [6] was determined as 36.2%. Also, the inhibition result in the assay on NIH3T3 [9] was “inactive”. Besides, the inhibition entry in assay [13] is “Active”. In the assay on NIH3T3 [14], this compound displayed an IC50 of 51.4 µM.
